Results published in ChEMBL document CHEMBL4819119, “Design and evaluation of 1,2,3-dithiazoles and fused 1,2,4-dithiazines as anti-cancer agents” (Bioorg Med Chem Lett, 2021).
Converted amounts (≈) assume the structure as drawn.

Assays:
[1] = Cytotoxicity against human UCH2 cells assessed as reduction in cell viability incubated for 72 hrs by alamar blue assay; type: functional, cell-based; conditions: UCH2, 72 h
Method in brief: (§1)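 Cells seeded in 384-well plates and dosed 24 h after plating, in quadruplicate. Viability was read by alamarBlue fluorescence at 72 h. IC50 came from nonlinear regression as the mean of 4 replicates. Growth media carried 10% FBS and 1% pen/strep: UCH1/UCH2 in 4:1 IMDM:RPMI-1640 in gel-coated flasks; A431, PANC1 and WS1 in DMEM; DU145 and MCF7 in MEM; 5637 in RPMI-1640.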

A-431 = assay: Cytotoxicity against human A-431 cells assessed as reduction in cell viability incubated for 72 hrs by alamar blue assay; type: functional, cell-based; conditions: A-431, 72 h; method in brief: as §1
[2] = Cytotoxicity against human WS1 cells assessed as reduction in cell viability incubated for 72 hrs by alamar blue assay; type: cell-based; conditions: WS1, 72 h; method in brief: as §1
MCF7 = assay: Cytotoxicity against human MCF7 cells assessed as reduction in cell viability incubated for 72 hrs by alamar blue assay; type: functional, cell-based; conditions: MCF7, 72 h; method in brief: as §1
[3] = Cytotoxicity against human UCH1 cells assessed as reduction in cell viability incubated for 72 hrs by alamar blue assay; type: functional, cell-based; conditions: UCH1, 72 h; method in brief: as §1
PANC-1 = assay: Cytotoxicity against human PANC1 cells assessed as reduction in cell viability incubated for 72 hrs by alamar blue assay; type: functional, cell-based; conditions: PANC-1, 72 h; method in brief: as §1
5637 [4] = assay: Cytotoxicity against human 5637 cells assessed as reduction in cell viability incubated for 72 hrs by alamar blue assay; type: functional, cell-based; conditions: Homo sapiens, 5637, 72 h; method in brief: as §1
DU-145 = assay: Cytotoxicity against human DU-145 cells assessed as reduction in cell viability incubated for 72 hrs by alamar blue assay; type: functional, cell-based; conditions: DU-145, 72 h; method in brief: as §1
5637 [5] = assay: Cytotoxicity against human 5637 cells assessed as reduction in cell viability incubated for 3 hrs by MTT assay; type: functional, cell-based; conditions: Homo sapiens, 5637, 3 h
Cryptococcus neoformans = assay: Antifungal activity against Cryptococcus neoformans; type: functional
[6] = test system: Feline immunodeficiency virus; assay: Antiviral activity against Feline immunodeficiency virus; type: functional, organism-based

Row | Structure (SMILES) | IC50 [1] [µM] | IC50 (A-431) [µM] | IC50 [2] [µM] | IC50 (MCF7) [µM] | IC50 [3] [µM] | IC50 (PANC-1) [µM] | IC50 5637 [4] [µM] | IC50 (DU-145) [µM] | IC50 5637 [5] [µM] | MIC (Cryptococcus neoformans) [µg/mL] | EC50 [6] [µM]
1 | CSc1ccc(/N=c2\ssnc2Cl)cc1 | 37 | 51 | 66 | 36 | 38 | 86 | 34 | 14 | – | – | –
2 | Cc1nn(C)c2c1SSC(C#N)=N2 | > 100 | > 100 | > 100 | > 100 | > 100 | > 100 | 81 | 40 | – | – | –
3 | Cc1ccc(Nc2nccc(N(C)c3ccc4c(C)n(C)nc4c3)n2)cc1S(N)(=O)=O [PAZOPANIB] | – | – | – | – | – | – | – | – | 15 | – | –
4 | COc1ccc(/N=c2\ssnc2Cl)cc1 | – | – | – | – | – | – | – | – | – | 8 (≈ 30.9 µM) | –
5 | CCOC(=O)c1c2nssc-2c(Cl)c1Cl | – | – | – | – | – | – | – | – | – | – | 0.31
6 | Cc1cc(OC(F)(F)F)ccc1/N=c1\ssnc1Cl | 87 | > 100 | > 100 | 43 | 57 | 76 | 47 | 18 | – | – | –
7 | CCCCOc1ccc(/N=c2\ssnc2Cl)cc1 | 48 | > 100 | > 100 | 42 | 54 | > 100 | 18 | 52 | – | – | –
8 | N#Cc1cc(Br)ccc1/N=c1\ssnc1N1CCN(CCCl)CC1 | 23 | > 100 | > 100 | 4.1 | 32 | 18 | 8 | 15 | – | – | –
9 | Cc1cc(/N=c2\ssnc2Cl)n(Cc2ccccc2)n1 | 30 | 27 | 15 | 18 | 33 | 26 | 2.1 | 10 | – | – | –
10 | O=C(OCCN1CCN(c2nss/c2=N\c2ccccc2)CC1)c1ccccc1 | 34 | 36 | 38 | 17 | 23 | 60 | 13 | 30 | – | – | –
11 | Cc1cc(/N=c2\ssnc2Cl)n[nH]1 | 18 | 69 | 40 | 18 | 33 | 27 | 20 | 14 | – | – | –
12 | Clc1nss/c1=N\c1nccs1 | 22 | 17 | 24 | 45 | 10 | 24 | 15 | 8.1 | – | – | –
13 | O=S(=O)(Nc1nccs1)c1ccc(/N=c2\ssnc2Cl)cc1 | 36 | > 100 | > 100 | 49 | 30 | 97 | 27 | 92 | – | – | –
14 | O=C1c2ccccc2C(=O)N1CCN1CCN(c2nssc2=S)CC1 | > 100 | > 100 | > 100 | 51 | 46 | 73 | 25 | 23 | – | – | –
15 | O=S(=O)(Nc1ncccn1)c1ccc(/N=c2\ssnc2Cl)cc1 | 19 | > 100 | > 100 | 3 | 34 | 37 | 39 | 29 | – | – | –
16 | Clc1nss/c1=N\c1ccc(Br)cc1 | 51 | > 100 | > 100 | 11 | 43 | 35 | 36 | 48 | – | – | –
17 | Clc1nss/c1=N\c1ccc(Oc2ccccc2)cc1 | 33 | > 100 | > 100 | 35 | 30 | 55 | 35 | > 100 | – | – | –
18 | Clc1nss/c1=N\c1cc(-c2ccccc2)n[nH]1 | 38 | > 100 | > 100 | 9.3 | 59 | 23 | 16 | 11 | – | – | –
19 | Clc1nss/c1=N\c1cccc(Br)c1 | 59 | > 100 | 94 | 6.7 | 40 | 38 | 53 | 27 | – | – | –
